We go through 97 compounds from ChEMBL document CHEMBL4513216, “Probing the Open Global Health Chemical Diversity Library for Multistage-Active Starting Points for Next-Generation Antimalarials” (ACS Infect Dis, 2020).

The nature of the series: Toxicity liver stage against HepG2, at 10uM. The class given is cell-based. The conditions noted are these: human, HepG2-A16-CD81EGFP cells; read-out: INHIBITION
Further details: test concentration 10 uM, cell line HepG2-A16-CD81EGFP. The procedure, abridged: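 Uninfected HepG2-A16-CD81EGFP cells, 3 × 10^3 per well, 1536-well, plated on prespotted compound at 10 μM final, parasite-free screening media added to match infected plates; puromycin 10 μM positive, DMSO 0.5% negative; run in parallel with 48 h PbLuc assay at 37 °C, 5% CO2; viability by CellTiter-Glo luminescence, normalized to controls.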
For `CCCN1CCc2[nH]nc(C(=O)N3CCNC(=O)C3)c2C1`, the cytotoxicity at 10 µM was 14.9%.

For `CCN(CC)C(=O)CNC(=O)N1CCC(c2ccccc2)C1` (configuration not stated), the cytotoxicity at 10 µM is 2.03%.

With `CCNc1ncc(CN2C[C@@H](CN3CCC(CO)CC3)[C@@H](CO)C2)cn1`, the cytotoxicity at 10 µM was -6.03%.

For `O=C1N(CCO)CCCC12CCN(Cc1noc(C3CCCC3)n1)C2` (configuration not stated), the cytotoxicity at 10 µM was -0.973%.

Turning to `CN(C(=O)Cc1ccccc1Cl)C1CCN(c2ccccn2)CC1`, the cytotoxicity at 10 µM is -7.48%.

For `Cc1nn(C)c2ncc(CNCCc3ccccn3)cc12`, the cytotoxicity at 10 µM was 4.13%.

On to `O=C(C1CCN(S(=O)(=O)N2CCCC2)CC1)N1CCC2(CC1)OCCO2`, for which the cytotoxicity at 10 µM was -17.9%.

`O=C([C@H]1C[C@H]2OCC[C@H]2N(Cc2cccnc2)C1)N1CCCCO1`: the cytotoxicity at 10 µM was -69.8%.

On to `CSCCc1nc(-c2ccc3c(c2)OCO3)n(C)n1`, for which the cytotoxicity at 10 µM is 1.6%.

For `Cc1nc(CN2CCn3cc(CNC(=O)C4CCC4)nc3C2)cs1`, the cytotoxicity at 10 µM was -6.52%.

With `Cn1ncnc1CNc1ccccc1C(=O)NC(C)(C)C`, the cytotoxicity at 10 µM worked out at 3.9%.

For the compound `N#Cc1ccc(SCCC(=O)O)cc1`, the cytotoxicity at 10 µM was -2.85%.

Take `CCOCC(=O)N1CCn2cc(CN(C)Cc3ccco3)nc2C1`: the cytotoxicity at 10 µM came out at 4.73%.

For `CCCN(CC)C(=O)c1nc2c(n1C)CCN(Cc1ccccc1)C2`, the cytotoxicity at 10 µM is 7.28%.

Turning to `CC(=O)N1CCCC(Cc2cnc(-c3c(C)nn(C)c3C)cn2)C1` (configuration not stated), the cytotoxicity at 10 µM is -1.37%.

As to `O=C(NC1CCCN(Cc2c(F)cccc2F)C1)c1cnccn1` (configuration not stated), the cytotoxicity at 10 µM was -1.62%.

For `O=C1COC2(CCN(Cc3cccs3)CC2)CN1c1ccccc1`, the cytotoxicity at 10 µM is -4.63%.

For the compound `CCC(O)CN(c1ccccc1)S(=O)(=O)c1cnc(C)s1` (configuration not stated), the cytotoxicity at 10 µM was -45.6%.

With `O=C(CCc1ccccc1)NCC1CCN(Cc2ccccc2)CC1`, the cytotoxicity at 10 µM was -6.29%.

As for `CCN(CC)CCNC(=O)c1ccc(Cl)c(NS(C)(=O)=O)c1`, the cytotoxicity at 10 µM came out at 5.53%.

For `O=C1CN(c2ccc(CNC(=O)c3ccc[nH]3)cc2F)CCN1`, the cytotoxicity at 10 µM came to 1.28%.

With `Cc1nn(C)cc1NC(=O)CN1CCC(Oc2cnccn2)CC1`, the cytotoxicity at 10 µM is -4.19%.

For `CCCc1nc(CN(CC)Cc2ccc(S(C)(=O)=O)cc2)no1`, the cytotoxicity at 10 µM was -16.9%.

Take `Cc1cnn(CC2CCN(CC(O)c3ccccc3F)CC2)c1` (configuration not stated): the cytotoxicity at 10 µM is -5.18%.

As for `CCN(CC)S(=O)(=O)CC(=O)N1CCc2ccc(C)cc21`, the cytotoxicity at 10 µM is -5.77%.

As for `c1ccc2c(N3CCCC3Cn3cccn3)ncnc2c1` (configuration not stated), the cytotoxicity at 10 µM was determined as 7.94%.

As for `O=C(c1ccccn1)N1CCc2nc(-c3cnccn3)nc(O)c2C1`, the cytotoxicity at 10 µM amounted to 0.487%.

Regarding `Cc1noc(C)c1NC(=O)Cn1cc(Br)ccc1=O`, the cytotoxicity at 10 µM stood at 8.99%.

In the case of `Cc1cc(CN(C)C2CCCN(c3cccnn3)C2)no1` (configuration not stated), the cytotoxicity at 10 µM was -2.45%.

Take `CCNc1ncc(C(=O)N2Cc3nc(C)[nH]c(=O)c3C2)cn1`: the cytotoxicity at 10 µM was -2.19%.

For `O=C([C@@H]1COC[C@H]2CN(C3CCCCC3)C[C@H]21)N1CCOCC1`, the cytotoxicity at 10 µM was -107%.

Take `Cc1nccn1-c1cc(CNC(=O)COCC2CC2)ccn1`: the cytotoxicity at 10 µM worked out at 2.37%.

On to `Cc1ccc(NCCCNC(=O)C2CCCN(Cc3ccco3)C2)nc1` (configuration not stated), for which the cytotoxicity at 10 µM was 3.15%.

`Cc1nc2c(N(CCC(N)=O)CCc3ccccc3)ncnc2o1`: the cytotoxicity at 10 µM is 4.6%.

With `c1csc(-c2nc(CN3CCCC3Cn3cccn3)co2)c1` (configuration not stated), the cytotoxicity at 10 µM was 11.1%.

Take `O=C1CC[C@@H]2[C@@H](CCN2C(=O)C2CCOCC2)N1CC1CC1`: the cytotoxicity at 10 µM is 10.9%.

For the compound `Cc1ccc(N2CCCC3(COCCN(c4cnccn4)C3)C2)nn1` (configuration not stated), the cytotoxicity at 10 µM was -139%.

As to `NC(=O)CSCC(=O)NC1(c2cccc(Cl)c2)CC1`, the cytotoxicity at 10 µM is -16.4%.

For `CCn1c(N)nc2cc(C(=O)N3CCN(c4ccncc4)CC3)cnc21`, the cytotoxicity at 10 µM is -8.3%.

As for `CCCS(=O)(=O)N(C)C(=O)CCc1ccsc1`, the cytotoxicity at 10 µM is 0.321%.

Take `Cc1cccc2c(CCNC(=O)[C@H](N)c3ccccc3)c[nH]c12`: the cytotoxicity at 10 µM was -3.55%.

With `CS(=O)(=O)N1CCC(O)(Cn2c(C3CC3)nc3ccccc3c2=O)CC1`, the cytotoxicity at 10 µM is 3.06%.

In the case of `Cc1ccc(CN2CCC3(CC(C(=O)NC4CCC4)=NO3)C2)o1` (configuration not stated), the cytotoxicity at 10 µM was -97.5%.

Consider `CCn1ncnc1CN1CCC(CNC(=O)c2cccc(C)c2)C1` (configuration not stated), for which the cytotoxicity at 10 µM is -2.59%.

With `CCOc1cc(C(=O)N2CCCC(c3noc(C)n3)C2)ccc1OC` (configuration not stated), the cytotoxicity at 10 µM is -3.33%.

Regarding `CCCN(CCc1ccccn1)C(=O)Cn1cnnn1`, the cytotoxicity at 10 µM turned out to be 2.52%.

As for `O=S(=O)(NCCn1cc(C2CCOC2)nn1)c1ccc(Cl)cc1` (configuration not stated), the cytotoxicity at 10 µM was -4.89%.

Regarding `COCC1CN(C(=O)c2ccnnc2)Cc2ncnn2C1` (configuration not stated), the cytotoxicity at 10 µM is -4.24%.

With `CCC(=O)N1CCc2nc3cc(OC)c(OC)cc3c(=O)n2CC1`, the cytotoxicity at 10 µM turned out to be 2.65%.

Turning to `COc1ccccc1CNc1c(N2CCN(C(C)=O)CC2)c(=O)c1=O`, the cytotoxicity at 10 µM is -0.707%.

As to `CCCN(Cc1ccc(C(=O)NCC2COCCO2)c(=O)[nH]1)C1CC1` (configuration not stated), the cytotoxicity at 10 µM was -15.3%.

As for `COc1c(C)cnc(CN2CCn3c(nnc3C3CC3)C2)c1C`, the cytotoxicity at 10 µM was -4.94%.

With `Cn1cc(-c2nc(CN3CCN(CCO)CC3)cs2)cn1`, the cytotoxicity at 10 µM is -2.66%.

On to `CCN1CCCC(C)(C(=O)NCc2nccn2Cc2ccccc2)C1` (configuration not stated), for which the cytotoxicity at 10 µM came out at 4.69%.

On to `Cc1cc(C)c(C(=O)N2CCC3(CCCN(CC(C)(C)C)C3)C2)[nH]1` (configuration not stated), for which the cytotoxicity at 10 µM was -3.73%.

For `N#CCCN(CC1CC1)S(=O)(=O)c1cccc(Cl)c1`, the cytotoxicity at 10 µM was found to be 9.09%.

For `CCCS(=O)(=O)N1C[C@@H]2C[C@H](C(=O)N(C)C)[C@H](C1)O2`, the cytotoxicity at 10 µM was -74%.

On to `O=C(O)C1(n2ccc(-c3ccco3)n2)CCN(Cc2cccs2)CC1`, for which the cytotoxicity at 10 µM was -125%.

Regarding `CN(Cc1ccccc1)CC1CC2(CO1)CN(c1nncs1)C2` (configuration not stated), the cytotoxicity at 10 µM came to 13.7%.

`Cc1ccc(CN2CCCC3(CCCCN3S(C)(=O)=O)C2)s1` (configuration not stated): the cytotoxicity at 10 µM is -115%.

As to `CCN1CCCC12CCCN(c1ncccn1)C2` (configuration not stated), the cytotoxicity at 10 µM was found to be 0.113%.

On to `O=C(N1CCCC1)N1CCC2(CCN(Cc3ccccn3)C2=O)C1` (configuration not stated), for which the cytotoxicity at 10 µM came to 3.2%.

Turning to `CNC(=O)c1nc(CC(=O)Nc2cccc(C(F)(F)F)c2)no1`, the cytotoxicity at 10 µM is -6.96%.

For `Cc1cccc(-n2cc3nc(N4CCC(C)CC4)[nH]cc-3c2=O)c1`, the cytotoxicity at 10 µM was determined as 0.738%.

As to `COC(=O)c1ccc(N2CCN(C(=O)c3ccco3)C(C)C2)cc1` (configuration not stated), the cytotoxicity at 10 µM is -8.15%.

On to `CC(C)C(Sc1nnc(NC2CC2)s1)C(=O)NCc1cccnc1` (configuration not stated), for which the cytotoxicity at 10 µM was -5.49%.

For `CC[C@H]1CN(S(=O)(=O)c2ccc(OC)cc2)CC[C@H]1CC(=O)O`, the cytotoxicity at 10 µM was 7.28%.

`CN(C)CCOCC1CN(C(=O)c2cccnc2)Cc2ccnn2C1` (configuration not stated): the cytotoxicity at 10 µM stood at 5.57%.

`CC(C(=O)Nc1ccc(N2CCCC2)nc1)n1ccnc1` (configuration not stated): the cytotoxicity at 10 µM was -8.53%.

On to `Cc1cccc(N2CC[C@@H]3CN(Cc4csc(C)n4)CCO[C@@H]3C2)n1`, for which the cytotoxicity at 10 µM was -4.51%.

As for `COc1ccc(F)cc1S(=O)(=O)N1CCC(OC)CC1`, the cytotoxicity at 10 µM is -3.97%.

As to `Cc1c(NC(=O)c2noc3c2CCCC3)cnn1C`, the cytotoxicity at 10 µM was -5.41%.

Consider `O=C1NCCN1C1CCCN(Cc2coc(-c3cccs3)n2)C1` (configuration not stated), for which the cytotoxicity at 10 µM is -4.39%.

As to `CC(Cc1c(F)cccc1F)NC(=O)CN(CC(N)=O)C(C)C` (configuration not stated), the cytotoxicity at 10 µM was -10.5%.

`Cc1noc(CNc2c(N3CCCC3)cccc2N2CCCC2)n1`: the cytotoxicity at 10 µM amounted to 0.184%.

Take `Cc1cnc(N2CC3(CCN(Cc4cccnc4)C3)C2)nc1`: the cytotoxicity at 10 µM was -2.36%.

For the compound `OCC1N(Cc2ccco2)C2CCC1(O)CC2` (configuration not stated), the cytotoxicity at 10 µM is 3.1%.

Turning to `COc1ccc(-c2ccnc(N)c2)c(C)c1`, the cytotoxicity at 10 µM was 6.63%.

For the compound `COc1ccc(C(CC(=O)NCc2n[nH]c(N)n2)c2ccccc2)cc1` (configuration not stated), the cytotoxicity at 10 µM stood at 7.66%.

As to `c1cc(CN2CC[C@@H]3CN(c4cncnc4)C[C@@H]3C2)ccn1`, the cytotoxicity at 10 µM is -116%.

As to `CNS(=O)(=O)c1csc(C(=O)N(C)Cc2sccc2C)c1`, the cytotoxicity at 10 µM is 16.4%.

For `Cc1ccc(C(=O)N2CCN(Cc3ccsc3)CC2)n1C`, the cytotoxicity at 10 µM stood at 0.914%.

`CN(Cc1ccsc1)C(=O)c1ccc(F)c(NS(C)(=O)=O)c1`: the cytotoxicity at 10 µM is -5.7%.

Turning to `CCNC(=O)COc1cc(CC)c2c(C)nn(-c3ccc(C)cc3)c2n1`, the cytotoxicity at 10 µM was 0.409%.

On to `CN(Cc1nnc(C2CC2)n1C)C(=O)c1ccnc(OC2CCC2)c1`, for which the cytotoxicity at 10 µM was -1.01%.

Turning to `COC(=O)c1cccc(S(=O)(=O)Nc2ccc(F)c(C(N)=O)c2)c1`, the cytotoxicity at 10 µM stood at 8.67%.

On to `Cc1noc(CCCC(=O)Nc2cc(C(F)(F)F)c[nH]c2=O)n1`, for which the cytotoxicity at 10 µM is -10.8%.

`COc1ccc(NC(=O)NCc2cccc(N(C)C)n2)c(Cl)c1`: the cytotoxicity at 10 µM amounted to 21.8%.

With `Cc1nnc([C@H]2CCN(CCCc3ccccc3)C2)o1`, the cytotoxicity at 10 µM was found to be 2.87%.

As for `CCn1cc(CN2CCC(CN3CCCCC3)CC2)cc1C#N`, the cytotoxicity at 10 µM was -5.77%.

`COc1cc(C(C)=O)ccc1OCCNCc1ccco1`: the cytotoxicity at 10 µM was -5.05%.

In the case of `CC(=O)N1CCC(n2nccc2-c2cnc(N3CCCC3)nc2)CC1`, the cytotoxicity at 10 µM was -0.00173%.

For `Cc1[nH]c(=O)c(C#N)cc1C(=O)N1C[C@@H](CN2CCCC2)C[C@H](CO)C1`, the cytotoxicity at 10 µM was -8.08%.

On to `COCCOc1cccc(C(=O)N2CCCC(n3ccnc3)C2)c1` (configuration not stated), for which the cytotoxicity at 10 µM is -17.1%.

In the case of `CN(CCc1ccccc1)C(=O)c1cc(CN2CCC(O)CC2)on1`, the cytotoxicity at 10 µM is -2.92%.

For `CCn1cc(NS(=O)(=O)c2ccc(Br)s2)c(C(=O)NCC(C)C)n1`, the cytotoxicity at 10 µM turned out to be 6.86%.

Regarding `CC(C)COC(C)C(=O)N1CCCCC1` (configuration not stated), the cytotoxicity at 10 µM is -5.66%.
